{"source": "paper PMC3869895", "about": "(Investigational New Drugs, 2013)", "key": {"gamma secretase": {"tested_on": "gamma secretase", "conditions": "cited from earlier work"}, "[1]": {"assay": "Pharmacokinetic analysis of total and unbound RO4929097 in serial plasma", "format": "in vivo, human"}, "[2]": {"conditions": "cited from earlier work"}, "xenograft models": {"tested_on": "xenograft models", "conditions": "intermittent and daily dosing in xenograft models; cited from earlier work"}, "[3]": {"conditions": "stated as given in discussion; no reference given; cited from earlier work"}, "[4]": {"conditions": "in vitro; rather than overt cell death; no reference given; cited from earlier work"}, "[5]": {"tested_on": "circulating angiogenesis factors", "conditions": "in vitro; cited from earlier work"}, "advanced solid tumors": {"tested_on": "advanced solid tumors", "assay": "Antitumor activity by RECIST 1.1", "format": "in vivo, human", "conditions": "with gemcitabine", "procedure,_shortened": "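Oral test compound once daily on days 1–3, 8–10, […] and 22–24 of 28-day cycles, fasting, with IV gemcitabine 1,000 mg/m2 on days 1, 8 and 15. Measurable disease required. Radiographic restaging every 2 cycles, scored by RECIST 1.1. Prolonged stable disease means stable disease for 4 or more months. Treatment continued until unacceptable toxicity, progression, withdrawal or study completion.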"}, "[6]": {"tested_on": "patients with advanced solid tumors", "assay": "Phase I 3+3 dose escalation: dose limiting toxicities and adverse events", "format": "in vivo, human"}, "[7]": {"conditions": "dose level 3 (45 mg) + gemcitabine, CTCAE v4"}}, "note": "Entries after “also recorded” stand apart in the source; their conditions may differ."}
{"smiles": "CC(C)(C(=O)NCC(F)(F)C(F)(F)F)C(=O)N[C@@H]1C(=O)Nc2ccccc2-c2ccccc21", "note": "[RO4929097]", "values": [{"measurement": "inhibition of gamma secretase", "setting": "gamma secretase", "result": "potent inhibitor"}, {"measurement": "autoinduction (Day 10: Day 1 total and free AUC 0-24)", "setting": "[1]; dose levels 45 and 90 mg", "result": "presence of autoinduction"}, {"measurement": "day 10: day 1 areas under the curve", "setting": "[1]; with increasing dose levels", "result": "below 1"}, {"measurement": "protein binding", "setting": "[2]", "result": "highly protein bound"}, {"measurement": "antitumor activity", "setting": "xenograft models", "result": "demonstrates antitumor activity"}, {"measurement": "half-life", "setting": "[3]", "result": "approximately 20 h"}, {"measurement": "cell phenotype", "setting": "[4]", "result": "more flattened phenotype"}, {"measurement": "expression of circulating angiogenesis factors", "setting": "[5]", "result": "reduce the expression"}, {"measurement": "stable disease > 4 months (prolonged stable disease), number of patients", "setting": "advanced solid tumors; 18 patients enrolled", "result": 3, "unit": "patients"}, {"measurement": "Best response (RECIST 1.1)", "setting": "advanced solid tumors; one patient with nasopharyngeal carcinoma, 45 mg dose level", "result": "partial response"}, {"measurement": "DLT Event", "setting": "[6]; dose level 2 (30 mg) + gemcitabine", "result": "Transaminitis"}, {"measurement": "Grade of DLT event Transaminitis", "setting": "[6]; dose level 2 (30 mg) + gemcitabine, CTCAE v4", "result": 3}, {"measurement": "DLT Event", "setting": "[6]; dose level 3 (45 mg) + gemcitabine", "result": "Transaminitis; also recorded: Maculopapular rash"}, {"measurement": "Grade of DLT event Maculopapular rash", "setting": "[6]; [7]", "result": 3}, {"measurement": "Grade of DLT event Transaminitis", "setting": "[6]; [7]", "result": 3}, {"measurement": "DLT Event", "setting": "[6]; dose level 4 (90 mg) + gemcitabine", "result": "Transaminitis"}, {"measurement": "Grade of DLT event Transaminitis", "setting": "[6]; dose level 4 (90 mg) + gemcitabine, CTCAE v4", "result": 3}, {"measurement": "Grade of DLT event <75 % RO doses", "setting": "[6]; dose level 4 (90 mg) + gemcitabine, secondary to prolonged neutropenia", "result": 3}, {"measurement": "maximum tolerated dose", "setting": "[6]; in combination with gemcitabine, exceeded at this dose", "result": "< 90", "unit": "mg"}]}
